Reference: ChEMBL document CHEMBL1156469 (2007)
Active and inactive are the calls of the source. No cut-off for these calls is given here.

Key:
[1] = tested on: MC3T3-E1; test: Induction of ER association with BMP2 promoter in mouse MC3T3-E1 cells at 1 uM by ChiP assay; format: functional, cell-based
Summary of the method: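 MC3T3-E1 cells ± 1 μm, formaldehyde-fixed; ChIP with transcription factor antibodies and protein G magnetic beads; BMP-2 promoter quantified by real-time PCR (45 cycles); ratio of IP to input Ct values.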

[2] = tested on: Osteoblast; test: Effect on tumor necrosis factor gene expression in rat primary osteoblast cells assessed as expression ratio of treated to untreated control by microarray analysis; format: functional
Summary of the method: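 GEArray Q series Mouse Osteogenesis cDNA array profiling osteogenic-differentiation genes in treated versus vehicle-treated primary osteoblasts.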

[3] = tested on: Osteoblast; test: Effect on FMS-like tyrosine kinase 1 gene expression in rat primary osteoblast cells assessed as expression ratio of treated to untreated control by microarray analysis; format: functional
[4] = Reversal of increase in pBMP2 expression in rat primary osteoblast cells at 1 uM by luciferase method in presence of PP2; format: functional, cell-based
[5] = Reversal of increase in BMP2 expression in mouse MC3T3-E1 cells expressing pBMP2/mSp1 mutant at 1 uM after 4 hrs by luciferase method; format: functional, cell-based
[6] = target: T1, Alkaline phosphatase (Mus musculus) (UniProt Q9EQ79); test: Inhibition of induction of ALP activity in mouse MC3T3-E1 cells at 1 uM after 48 hrs in presence of BMP2-specific neutralizing antibody; format: cell-based
T1 sequence (whole entry): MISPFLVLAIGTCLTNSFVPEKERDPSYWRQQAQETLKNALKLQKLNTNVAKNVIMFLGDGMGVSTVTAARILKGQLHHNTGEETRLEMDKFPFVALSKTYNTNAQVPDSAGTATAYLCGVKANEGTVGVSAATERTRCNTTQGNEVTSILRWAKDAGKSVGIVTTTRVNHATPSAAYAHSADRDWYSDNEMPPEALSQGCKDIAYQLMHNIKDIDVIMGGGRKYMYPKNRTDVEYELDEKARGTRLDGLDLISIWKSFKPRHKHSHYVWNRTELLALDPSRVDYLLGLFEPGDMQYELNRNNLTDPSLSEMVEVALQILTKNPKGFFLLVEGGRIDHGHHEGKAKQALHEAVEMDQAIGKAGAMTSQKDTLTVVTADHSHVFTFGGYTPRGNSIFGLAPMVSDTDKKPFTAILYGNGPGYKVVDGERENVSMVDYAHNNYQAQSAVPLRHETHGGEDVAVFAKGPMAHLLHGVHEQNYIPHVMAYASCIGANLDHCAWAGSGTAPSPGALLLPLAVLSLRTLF

[7] = tested on: Rattus norvegicus; test: Increase in bone mineral density in ovariectomized Wistar rat dosed orally after 10 weeks; format: functional, organism-based
Summary of the method: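 Female Wistar rats sham-operated or ovariectomized, fed compound orally every 2 days at indicated doses; femur/tibia BMD by DEXA under ketamine (87 mg/kg)/xylazine (13 mg/kg) anesthesia and serum ALP measured 10 weeks after surgery; n = 8/group, means ± S.D.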

[8] = tested on: Osteoblast; test: Effect on procollagen 3 alpha 1 gene expression in rat primary osteoblast cells assessed as expression ratio of treated to untreated control by microarray analysis; format: functional
Summary of the method: (§1)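 Resveratrol-treated and vehicle-treated primary osteoblasts were profiled on a mouse osteogenesis-focused cDNA array (GEArray Q series) built to track gene expression during osteogenic differentiation. Each gene's signal in treated cells was expressed as a ratio to untreated control.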

[9] = tested on: MC3T3-E1; test: Increase in BMP2 expression in mouse MC3T3-E1 cells expressing pBMP2delta3 mutant at 1 uM after 4 hrs by luciferase method relative to control; format: functional, cell-based
Summary of the method: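 MC3T3-E1 cells transfected with BMP-2 promoter–luciferase constructs (full promoter or deletions), treated with 1 μm or vehicle for 4 h; Dual-Luciferase assay; means ± S.D.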

[10] = tested on: MDA-MB-231; test: Decrease in Akt activation in human MDA-MB-231 cells expressing FOXO3a-specific small interfering RNA xenografted in nude mice at 10 mg/kg for 2 days; format: functional, organism-based; set-up: dose 10 mg/kg
Summary of the method: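 MDA-MB-231 cells were cotransfected with FOXO3a siRNA (pSuper) and pcDNA3 at a 10:1 ratio. Stable pools were selected in 800 μg/ml G418 for 4 weeks, and control siRNA pools were made the same way. […] Akt phosphorylation was then assessed in the primary tumors.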

[11] = tested on: Osteoblast; test: Effect on annexin A5 gene expression in rat primary osteoblast cells assessed as expression ratio of treated to untreated control by microarray analysis; format: functional
[12] = target: Forkhead box protein O3 (Homo sapiens) (UniProt O43524); test: Reversal of induction of FOXO3a activity in human MDA-MB-231 cells transfected with constitutively activated Akt mutant; format: cell-based
[13] = tested on: Osteoblast; test: Effect on integrin alpha 2b gene expression in rat primary osteoblast cells assessed as expression ratio of treated to untreated control by microarray analysis; format: functional; summary of the method: as §1
[14] = tested on: MG-63; test: Increase in osteopontin levels in human MG63 cells at 1 uM after 72 hrs by ELISA; format: functional, cell-based
Summary of the method: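 Cells treated with 1 μm for 72 h; osteocalcin or osteopontin in culture medium by sandwich ELISA, HRP-streptavidin/TMB, 450 nm; percent change versus untreated control.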

[15] = target: T2, Estrogen receptor (Mus musculus) (UniProt P19785); test: Reversal of increase in DNA-binding activity of ERalpha in nuclear extracts of mouse MC3T3-E1 cells by electrophoretic mobility shift assays in presence of short interfering ER alpha-RNA; format: cell-based
T2 sequence (whole entry): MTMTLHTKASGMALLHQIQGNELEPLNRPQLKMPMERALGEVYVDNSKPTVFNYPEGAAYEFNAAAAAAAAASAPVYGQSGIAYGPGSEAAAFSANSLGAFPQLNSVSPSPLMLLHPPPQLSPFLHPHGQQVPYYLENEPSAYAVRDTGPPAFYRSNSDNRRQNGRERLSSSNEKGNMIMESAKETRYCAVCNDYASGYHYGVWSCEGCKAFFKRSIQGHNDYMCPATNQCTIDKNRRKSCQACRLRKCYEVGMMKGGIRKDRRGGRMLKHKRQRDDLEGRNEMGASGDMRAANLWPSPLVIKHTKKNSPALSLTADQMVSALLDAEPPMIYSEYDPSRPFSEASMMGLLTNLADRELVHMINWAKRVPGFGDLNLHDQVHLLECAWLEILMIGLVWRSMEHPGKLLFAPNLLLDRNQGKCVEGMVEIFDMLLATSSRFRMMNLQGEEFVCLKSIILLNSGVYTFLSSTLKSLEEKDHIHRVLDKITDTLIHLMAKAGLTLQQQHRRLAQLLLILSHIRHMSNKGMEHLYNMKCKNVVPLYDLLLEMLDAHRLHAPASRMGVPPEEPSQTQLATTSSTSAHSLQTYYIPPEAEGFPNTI
Summary of the method: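 Nuclear extracts of MC3T3-E1 cells. ER-binding probe [α-32P]dCTP end-labeled, 20-min binding at room temperature, 5-fold unlabeled competitor where used. Complexes resolved on 5% nondenaturing PAGE in Tris-borate-EDTA pH 8.3, then autoradiography.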

[16] = tested on: Osteoblast; test: Inhibition of TNF-alpha-induced apoptosis in rat primary osteoblast cells after 24 hrs by flow cytometry; format: functional, cell-based
Summary of the method: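 Cells washed in PBS, held 30 min in 0.5% Triton X-100/PBS/0.05% RNase A, then propidium iodide (50 μg/ml) added and kept on ice 15–30 min. Apoptosis is the hypodiploid fraction below the G0/G1 peak, by flow cytometry. Run in triplicate and repeated on three occasions.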

Forkhead box protein O3 (Homo sapiens), sequence (O43524 whole entry): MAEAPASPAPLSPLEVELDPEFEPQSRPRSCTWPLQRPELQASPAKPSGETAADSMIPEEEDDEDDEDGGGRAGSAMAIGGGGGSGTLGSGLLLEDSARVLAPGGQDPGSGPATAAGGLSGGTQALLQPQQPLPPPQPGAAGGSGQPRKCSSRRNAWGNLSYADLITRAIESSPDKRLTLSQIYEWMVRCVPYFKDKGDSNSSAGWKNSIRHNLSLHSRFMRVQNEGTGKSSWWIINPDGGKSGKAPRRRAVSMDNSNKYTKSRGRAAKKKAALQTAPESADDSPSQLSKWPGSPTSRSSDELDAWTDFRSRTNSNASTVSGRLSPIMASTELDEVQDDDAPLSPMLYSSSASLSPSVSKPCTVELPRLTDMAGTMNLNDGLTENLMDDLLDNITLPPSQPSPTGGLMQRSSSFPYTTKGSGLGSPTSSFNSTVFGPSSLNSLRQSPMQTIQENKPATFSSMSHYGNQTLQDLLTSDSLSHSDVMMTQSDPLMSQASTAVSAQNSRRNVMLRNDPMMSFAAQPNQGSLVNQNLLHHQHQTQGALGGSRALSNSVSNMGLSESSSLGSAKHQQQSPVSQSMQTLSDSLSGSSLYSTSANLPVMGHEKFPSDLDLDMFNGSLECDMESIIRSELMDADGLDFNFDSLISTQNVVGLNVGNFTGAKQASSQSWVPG

Activity [6]: Active | Activity [12]: Active | Activity [15]: Active
Structure (SMILES): Oc1ccc(/C=C/c2cc(O)cc(O)c2)cc1 [RESVERATROL]
Activity [1]: Active | Ratio [2]: 0.46 | Ratio [3]: 0.41 | Activity [4]: Active | Activity [5]: inactive | Activity [7]: Dose-dependent effect | Ratio [8]: 4.41 | Activity [9]: inactive | Activity [10]: Active | Ratio [11]: 4.02 | Ratio [13]: 0.57 | Activity [14]: Active | Activity [16]: Active
